Many of the other results were omitted from the sample, so hits are more common in it than they were.
CDK5 p35 inh: blocks human CDK5/p35 kinase activity; Recombinant CDK5/p35, ADP-Glo luminescence, 60 min; inhibition, % at 10 µM; 330,000 compounds, 0.01% hits; AID 488839;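 active means highest replicate inhibition of at least 50% and at least 75% of replicates reaching 50%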;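 further: plate controls were DMSO neutral control for no effect and GW8510 at 10 µM for full effect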
GSK3B inh: inhibitors of human GSK3beta kinase. P49841. GST-GSK3beta kinase, ADP-Glo luminescence, 60 min; stronger effect = lower value. activity score (negative = inhibition), % at 10 µM. 300,000 compounds, 0.038% hits. AID 2097;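 active means more than half of replicate wells score below -50%, meaning over 50% inhibition versus plate controls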;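 further: 0% = median DMSO wells and -100% = median GW8510 positive control wells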
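Assay system: GST-fused GSK3beta enzyme, cell-free / Medium: Tris pH 7.5 buffer with MgCl2, DTT, BSA, heparin / Also added: peptide substrate plus 25 µM ATP (final) / Compound: 10 µM single point / Timing: kinase reaction with compound 60 min at room temperature / Detection: ADP-Glo luminescence / Benchmarks: DMSO neutral wells and GW8510 at 20 µM as positive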
GSK3 alpha inh: inhibitors of human GSK-3 alpha kinase; inhibition, % at 10 µM; 320,000 compounds, 0.1% hits; ADP-Glo luminescence, 60 min; P49840;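 active means more than half of replicates show inhibition above 20%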;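 further: GST-tagged GSK-3 alpha with peptide substrate and 25 µM ATP; 0% = DMSO neutral wells and 100% = GW8510 positive control wells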
Target sequence (P49840 whole entry, looked up): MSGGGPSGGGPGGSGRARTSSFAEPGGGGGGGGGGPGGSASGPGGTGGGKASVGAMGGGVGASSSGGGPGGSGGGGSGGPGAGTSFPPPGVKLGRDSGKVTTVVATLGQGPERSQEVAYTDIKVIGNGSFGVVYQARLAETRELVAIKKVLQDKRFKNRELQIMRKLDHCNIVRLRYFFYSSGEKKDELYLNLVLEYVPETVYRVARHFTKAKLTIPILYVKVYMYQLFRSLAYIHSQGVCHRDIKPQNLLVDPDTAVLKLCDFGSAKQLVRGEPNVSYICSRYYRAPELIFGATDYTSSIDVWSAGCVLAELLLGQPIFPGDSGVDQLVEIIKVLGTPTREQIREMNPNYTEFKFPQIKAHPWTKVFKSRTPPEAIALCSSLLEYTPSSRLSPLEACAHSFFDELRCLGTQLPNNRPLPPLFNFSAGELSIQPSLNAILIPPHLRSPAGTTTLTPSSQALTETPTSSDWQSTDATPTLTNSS
Dyrk1A ADPGlo: inhibitors of rat Dyrk1A kinase. Q63470. ADP-Glo luminescence, NFATc1 peptide. inhibition, % at 12.5 µM. 310,000 compounds, 0.43% hits. AID 504441; in the data active means inhibition above about 50%;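 further: plate controls were vehicle with enzyme for no effect and no enzyme for full effect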
STK33 kinase inh: blocks human STK33 kinase activity; purified STK33, MBP phosphorylation, ADP-Glo luminescence; inhibition, % at 10 µM; AID 2661; 320,000 compounds, 0.073% hits;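 active means inhibition at or above 25%, using the most active replicate where run in duplicate; inactive means inhibition below 25%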
Dyrk1A artifact: interferes with ADP-Glo luciferase readout without Dyrk1A; 1,300 tested, under 10 active; AID 588348; ADP-Glo luciferase artifact assay, no Dyrk1A, luminescence; AC50, µM (top dose mostly 12 µM), for inactives: at the highest dose activity change, negative = inhibition; shares compounds with Dyrk1A ADPGlo;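 active means fitted half-maximal dose AC50 no more than ten times the top valid tested dose, with luminescence dropping as dose rises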
Starred values were filed as active, the others as inactive; . = not tested or not shown.

SMILES | CDK5 p35 inh | GSK3B inh | GSK3 alpha inh | Dyrk1A ADPGlo | STK33 kinase inh | Dyrk1A artifact
COCCNC(=O)c1cc2c(=O)n(C)c3ccccc3c2n1C | -0.1 | 1.1 | 1.1 | 30.7 | 1.0 | .
COC(=O)c1cccc2c1-c1ccccc1/C2=N/O | 1.7 | -3.5 | 16.7 | 57.5* | 29.6* | 8.6%
COc1cc(/C=C2\SC(N)=NC2=O)cc(Cl)c1O | 1.0 | 1.6 | 8.3 | 61.1* | 1.8 | 9.9%
CCC(C(=O)Nc1ccon1)c1ccccc1 (centres undefined) | -1.8 | 0.3 | 1.3 | -6.8 | 1.1 | .
Cc1nc2c(c3c1[nH]c1ccccc13)C(=O)CC(C)(C)C2 | 1.3 | -5.5 | 29.0 | 85.0* | 9.9 | 9.9%
CC(=O)N1c2ccc(S(=O)(=O)N(C)CC(=O)NC3CCCC3)cc2CC1C (centres undefined) | -0.5 | 0.2 | -0.5 | 3.7 | 0.8 | .
C=C1[C@@H](O)[C@H](CC(C)C)N(Cc2ccccc2Br)S1(=O)=O | -3.7 | . | . | -4.1 | . | .
CCC1COCCS(=O)(=O)N1Cc1ccccc1 (centres undefined) | 0.3 | -2.4 | 14.7 | 54.9* | 11.9 | 8.5%
Cc1ccc(NC2CCCN(C(=O)c3cccc4nccnc34)C2)cc1C (centres undefined) | 1.5 | 2.8 | -1.7 | -5.2 | -2.0 | .
O=C1c2ccccc2C(=O)c2[nH]c(=O)[nH]c21 | 8.3 | 2.7 | 3.8 | 18.7 | 4.6 | .
Oc1ccc(-c2nccc(-c3cccs3)n2)cc1 | 1.8 | 7.0 | 20.7 | 61.2* | 7.4 | 4.7%
O=C1c2ccccc2C(=O)c2[nH]cnc21 | 0.9 | -4.6 | 1.7 | 56.5* | 2.1 | 7.3%
N#Cc1nc(-c2cccs2)oc1NCc1ccccc1Cl | -0.7 | -6.3 | 13.5 | 50.5* | 0.6 | 10.9%
Oc1ccc(-c2csc(-c3ccccc3)n2)cc1O | 2.6 | -5.2 | 11.6 | 55.4* | 2.7 | 7.5%
Fc1ccc(-c2csc(-c3cccnc3)n2)cc1F | 1.2 | 5.2 | -1.9 | 4.1 | -1.4 | .
S=C(Nc1cc(Cl)ccc1Oc1ccccc1)N1CCN(c2ccccn2)CC1 | 2.6 | -1.4 | -1.3 | -5.2 | -1.4 | .
Cc1cccc(-n2nc3c(c2NC(=O)CCC2CCCCC2)CS(=O)C3)c1C (centres undefined) | -0.9 | -4.3 | -2.6 | 55.4* | -0.9 | 10.5%
Cc1ccc(C)c(CN2CCN(c3ncccn3)CC2)c1 | 0.2 | 4.1 | -1.7 | 10.0 | 0.4 | .
CCCN=C(C)C1=C(O)c2ccccc2C1=O | -0.2 | -2.8 | 1.4 | -18.8 | 0.8 | .
COc1ccccc1C(=O)COC(=O)c1c(-c2ccccc2)noc1C | -4.2 | -2.1 | -2.6 | 10.4 | -0.8 | .
CCOC(=O)C(Cc1ccc(O)cc1)NC(=O)CCc1c[nH]c2ccccc12 (centres undefined) | 1.4 | -0.5 | -2.5 | 51.0* | -0.8 | 12.4%
O=C(O)COc1ccc(/C=C/c2ccc3cccc([N+](=O)[O-])c3n2)cc1 | -3.6 | 4.2 | . | 65.6* | . | 9.5%
O=S(=O)(O)c1cccc(N=Nc2c(O)ccc3ccccc23)c1 | 45.2 | -1.1 | 46.1 | 74.2* | 60.4* | 9.7%
CN1CCN(CCNC(=O)c2cc3c(=O)n(C)c4ccccc4c3n2C)CC1 | -1.3 | 2.9 | -3.9 | 56.8* | 2.5 | 15.4%
CCOc1ccccc1C(=O)Nc1ccccc1C(N)=O | 1.4 | 2.9 | 0.4 | 55.8* | -1.7 | 8.8%
SMILES | CDK5 p35 inh | GSK3B inh | GSK3 alpha inh | Dyrk1A ADPGlo | STK33 kinase inh | Dyrk1A artifact
CCOC(=O)c1c([N+](=O)[O-])c(C)[nH]c(=O)c1C#N | -0.2 | 0.8 | -1.7 | -2.1 | -0.7 | .
CN(C)CCNC(=O)c1cc2c(=O)n(C)c3ccccc3c2n1C | 0.7 | -6.4 | . | 52.8* | 3.1 | 8.6%
CCC1NC(C(=O)O)Cc2c1[nH]c1ccccc21 (centres undefined) | 3.2 | -4.0 | 8.2 | 50.2* | 2.6 | 7.9%
CCN(CC)CCNC(=O)c1cc2c(=O)n(C)c3ccccc3c2n1C | -0.5 | 1.4 | . | 58.4* | 2.3 | 1.9%
Cc1ccc(CN2CCN(c3ncccn3)CC2)o1 | -0.3 | 0.8 | -2.6 | 56.4* | -0.9 | 6.9%
CC(=NCc1cccnc1)C1=C(O)c2ccccc2C1=O | 3.8 | -7.3 | 9.5 | 51.2* | 4.8 | 8.7%
CCN(CC)CCCNC(=O)c1cc2c(=O)n(C)c3ccccc3c2n1C | -4.7 | 0.0 | -2.0 | 56.7* | 2.5 | 7.1%
COc1cc(/C=C/c2ccc3cccc([N+](=O)[O-])c3n2)ccc1OCC(=O)O | -1.5 | 4.6 | 7.2 | 45.6 | 1.7 | .

Screening results from PubChem BioAssay.
